Bioassay records (PubChem)
697 NFkB inh = inhibitors of PMA/ionomycin-induced NF-kB reporter, 697 cells, primary screen, B-cell NF-kB inhibitor project, cell-based, luminescence, uHTS; 697 B-cell NF-kB luciferase reporter, 16 h; inhibition, % at 4 µM; hit rate 0.33% among 330,000; in the data active = inhibition above about 35%
Jurkat NFkB inh = inhibitors of induced NF-kB luciferase reporter, primary screen, TCR NF-kB activation inhibitor project, cell-based, luminescence, uHTS; Jurkat, PMA/ionomycin-induced NF-kB luciferase reporter; inhibition, % at 4 µM; hit rate 0.53% among 330,000; AID 435003, 2010; in the data active = inhibition above about 50%
UPR XBP1 act = activators of adaptive XBP1 UPR arm, primary screen, cell-based, CHO-XBP1 luciferase reporter, luminescence, uHTS | AID 463104, 2010 | hit rate 0.33% among 330,000 | IRE1-XBP1 UPR activation; percent of tunicamycin response, DMSO as zero | activation, % at 20 µM;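 active = versus positive control, 20 µM dose yields 30% or more activation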;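 also: 100% = tunicamycin at 10 µg/mL and 0% = DMSO only wells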
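Assay system: IRE1-XBP1 luciferase reporter CHO line. Input: 1000 cells/well. Buffer or medium: F12 with 10% serum. Doses: 20 µM, 1% DMSO. Times: overnight seeding at 37 °C, 6 h compound treatment at 37 °C. Technique: Steady-Glo luciferase glow luminescence, 10 min after reagent addition.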
CHOP UPR activ = activators of apoptotic CHOP UPR arm, primary screen, cell-based, CHO-CHOP luciferase reporter, luminescence, uHTS; UPR activation; percent of tunicamycin response over DMSO baseline; activation, % at 10 µM; hit rate 0.34% among 330,000; AID 449763, 2010;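 active = at 10 µM dose, activation of 40% or more, normalized to positive control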;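 also: 100% = tunicamycin at 10 µg/mL and 0% = DMSO alone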
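System: CHO-CHOP luciferase reporter cell line | Buffer or medium: F12 medium containing 10% fetal bovine serum | Doses: One dose, 10 µM in 0.5% DMSO | Times: 6 h compound exposure at 37 °C after overnight seeding | Signal: Luciferase luminescence | Read-out: % activation vs tunicamycin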
CHOP inh = inhibitors of CHOP promoter induction, primary screen, cell-based, unfolded protein response, luciferase reporter; AID 2732, 2010; inhibition, % at 10 µM; hit rate 3.8% among 220,000; CHO-K1 CHOP-promoter luciferase, tunicamycin-induced, 15-18 h;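 active = compounds that reduced the stress-induced luciferase reporter signal by more than about 70% of percent inhibition, limit read from the data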;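 also: 0% = tunicamycin plus vehicle and 100% = wells without tunicamycin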
The depositor's hits bear a star; x = not tested or not shown. Shown is part of a subset that was picked to be rich in hits.

SMILES	697 NFkB inh	Jurkat NFkB inh	UPR XBP1 act	CHOP UPR activ	CHOP inh
Cc1cc([N+](=O)[O-])ccc1-c1ccc(C2Nc3ccccc3C(=O)N2O)o1 (configuration not stated)	14	-1	0	1	76*
Cc1ccc(S(=O)(=O)N2CCN(C(=O)COC(=O)c3cncc(Br)c3)CC2)c(C)c1	1	1	-4	0	x
CC(NC(N)=O)C(=O)Nc1ccc(Cl)c(S(=O)(=O)Nc2ccc(Cl)cc2)c1 (configuration not stated)	1	5	-1	0	4
COc1ccc(/C=C/C(=O)c2ccc(Cl)s2)cc1O	-2	-35	0	11	85*
O=C(CCCCn1c(=O)c2ccccc2n(CC(=O)Nc2cccc(F)c2)c1=O)NCc1ccco1	-8	11	-5	1	14
Cc1ccc(N=N/C(=C\O)C(=O)c2ccc(Cl)cc2)cc1	-24	-5	8	25	95*
Cc1ccc(Cl)cc1N1CCN(C(=O)c2cc3c(=O)[nH]c4ccccc4c3n2C)CC1	-45	16	7	5	94*
O=C1N(Nc2ccccc2)C(c2ccc(Br)cc2)C12CCCCC2 (configuration not stated)	2	2	0	2	73*
Cc1ccc(C)c(NC(=O)c2ccccc2NS(=O)(=O)c2cc([N+](=O)[O-])ccc2C)c1	-12	3	8	8	74*
O=C(Nc1ccccc1Cl)c1ccc(-n2cccn2)c([N+](=O)[O-])c1	11	-25	6	-1	-6
NC(=O)CC(NC(=O)Cc1cccc2ccccc12)c1ccc(NC2CCCCCCC2)c([N+](=O)[O-])c1 (configuration not stated)	-5	11	-1	1	75*
Clc1ccc(-n2ncc3c(N4CCCCCC4)ncnc32)cc1	-141	16	-9	-10	84*
CCCSc1nc2c(cnn2-c2ccc(F)cc2)c(=O)[nH]1	-9	-2	5	-1	79*
C=CCn1c(SCc2nc3cc(C(=O)OC)ccc3c(=O)[nH]2)nc2sc(CC)cc2c1=O	-8	6	4	0	72*
Cc1nnc(NC(=O)C2CCN(S(=O)(=O)c3cc([N+](=O)[O-])ccc3Cl)CC2)o1	-14	0	2	-2	x
COC(=O)c1cc(NC(=O)c2c(Cl)nc3sccn23)cc(C(=O)OC)c1	-3	-15	19	-1	76*
O=C(Nc1cccc(C(F)(F)F)c1)c1ccc(Cn2cc(Br)cn2)o1	-4	7	-3	0	32
COc1ccccc1N=Nc1c(O)[nH]c2ccc(Br)cc12	11	-2	-6	1	x
Cc1ccc(NC(=O)c2cc(N3C(=O)C=CC3=O)ccc2Cl)cc1C	-7	4	-3	0	104*
O=C(Oc1ccc2ccccc2c1)c1cncc(Br)c1	14	6	-1	1	94*
O=C(Nc1ccc2oc(-c3cccc(F)c3)nc2c1)c1ccccc1F	-76	-44	10	7	73*
O=C1Nc2ccccc2OC1CC(=O)N1CCN(c2cccc(C(F)(F)F)c2)CC1 (configuration not stated)	-3	-2	0	-2	86*
CCCCn1c(N)c(N(CCOC)C(=O)CSc2ccc([N+](=O)[O-])cc2)c(=O)[nH]c1=O	1	2	-4	1	x
Cc1ccc(NC2CCCCC2NS(=O)(=O)c2ccc(Cl)cc2)cc1 (configuration not stated)	-4	-3	-3	-1	91*
O=[N+]([O-])c1ccc(Sc2cccc[n+]2[O-])c2nonc12	x	x	x	x	108*
SMILES	697 NFkB inh	Jurkat NFkB inh	UPR XBP1 act	CHOP UPR activ	CHOP inh
O=C(N/N=C/c1c(F)cccc1Cl)c1cc(C2CC2)[nH]n1	-53	-37	4	4	x
Cc1[nH]c2ccccc2c1SCCN	5	4	-1	0	x
CCOC(=O)c1ccc(NC(=O)c2n[nH]c(=O)c3ccccc23)cc1	5	-29	-1	4	14
COc1cccc(C(=O)Nc2ccc3[nH]ncc3c2)c1	-45	-70	-6	2	x
CCOC(=O)C1(S(=O)(=O)c2ccc(Cl)cc2)CCN(Cc2ccc(C)cc2)CC1	-13	-2	0	-1	74*
CCOC(=O)NC(NCCc1ccccc1)(C(F)(F)F)C(F)(F)F	11	-1	-4	1	70*
